Key:
[1] = Lipophilicity (calculated by CLIP)
[2] = Capacity factor (log Kw) was measured; format: ADME; conditions: RP-HPLC, methanol/phosphate buffer pH 7.4, extrapolated to 0% methanol
Summary of the method: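 RP-HPLC on a C18 column (250 mm × 4.6 mm, 5 μm particles), UV detection at 250 nm. Four mobile phases of methanol/0.1 M phosphate buffer pH 7.4 (90:10, 80:20, 75:25, 70:30 v/v). k' = (tr − t0)/t0, with t0 the column dead time. Calibrated against reference solutes of known log P (0.64–3.30), and log kw indices correlated with log P.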

[3] = biological target: Cannabinoid receptor 1 (Homo sapiens) (UniProt P21554); assay: Percent displacement of [3H]-SR-141716A, by compound at 10 uM, in transfected CHO cells expressing the human cannabinoid receptor 1.; format: cell-based
Summary of the method: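 Membranes (60 μg) from CHO cells expressing human CB1, cultured in Ham F12 with 10% FCS and G418. Test compound screened at 10 μM against 1 nM [3H]-SR-141716A, 1 h at 30 °C, in 50 mM Tris-HCl pH 7.4 with 3 mM MgCl2, 1 mM EDTA and 0.1% BSA. Nonspecific binding defined with 10 μM WIN-55,212-2 or CP-55,940. PEI-treated GF/C filtration, scintillation counting, triplicates, n = 3–5.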

Sequence of Cannabinoid receptor 1 (Homo sapiens) (P21554 whole entry): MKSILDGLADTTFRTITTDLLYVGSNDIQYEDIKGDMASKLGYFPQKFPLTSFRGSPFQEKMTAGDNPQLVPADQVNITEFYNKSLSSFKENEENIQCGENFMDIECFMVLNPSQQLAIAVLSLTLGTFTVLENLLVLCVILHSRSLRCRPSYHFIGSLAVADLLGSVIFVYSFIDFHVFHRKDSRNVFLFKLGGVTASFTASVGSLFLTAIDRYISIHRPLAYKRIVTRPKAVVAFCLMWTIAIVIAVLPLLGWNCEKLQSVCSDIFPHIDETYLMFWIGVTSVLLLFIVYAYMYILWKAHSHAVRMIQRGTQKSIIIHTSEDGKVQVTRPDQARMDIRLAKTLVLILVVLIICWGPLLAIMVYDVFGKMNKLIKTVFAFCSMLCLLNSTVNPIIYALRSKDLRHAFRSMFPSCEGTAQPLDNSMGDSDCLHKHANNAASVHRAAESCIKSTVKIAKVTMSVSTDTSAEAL

Row | SMILES | CLIP [1] | Log Kw [2] | Displacement [3]
1 | O=C1NC(c2ccc(Br)cc2)(c2ccc(Br)cc2)C(=O)N1CCCO | 3.76 | – | –
2 | CCCCCCCN1C(=O)NC(c2ccc(C)cc2)(c2ccc(C)cc2)C1=O | 7.04 | – | –
3 | COc1ccc(C2(c3ccc(OC)cc3)NC(=O)N(CCN3CCOCC3)C2=O)cc1 | 2.73 | – | –
4 | CCCCCCN1C(=O)NC(c2ccc(F)cc2)(c2ccc(F)cc2)C1=O | 5.81 | – | –
5 | CCCCCCN1C(=O)NC(c2ccc(Br)cc2)(c2ccc(Br)cc2)C1=O | 6.87 | 6.14 | –
6 | CCCCCCN1C(=O)NC(c2ccc(C)cc2)(c2ccc(C)cc2)C1=O | 6.48 | – | –
7 | Cc1ccc(C2(c3ccc(C)cc3)NC(=O)N(CCN3CCOCC3)C2=O)cc1 | 3.49 | – | –
8 | O=C1NC(c2ccc(F)cc2)(c2ccc(F)cc2)C(=O)N1CCN1CCOCC1 | 2.81 | – | –
9 | CCCCCCCCN1C(=O)NC(c2ccc(Br)cc2)(c2ccc(Br)cc2)C1=O | 7.99 | – | –
10 | CCCCCCCCN1C(=O)NC(c2ccc(F)cc2)(c2ccc(F)cc2)C1=O | 6.94 | – | –
11 | CCCCCCCN1C(=O)NC(c2ccc(Br)cc2)(c2ccc(Br)cc2)C1=O | 7.45 | 6.65 | –
12 | O=C1NC(c2ccccc2)(c2ccccc2)C(=O)N1Cc1ccccc1 | 4.11 | – | –
13 | O=C1NC(Cc2c[nH]c3ccccc23)C(=O)N1Cc1cccc2ccccc12 (stereo unspecified) | 2.92 | 3.08 | 59.8%
14 | CCCCN1C(=O)NC(c2ccccc2)(c2ccccc2)C1=O | 4.26 | 3.46 | –
15 | CCCCCCN1C(=O)NC(c2ccc(OC)cc2)(c2ccc(OC)cc2)C1=O | 5.81 | – | –
16 | CCCCN1C(=O)NC(Cc2c[nH]c3ccccc23)C1=O (stereo unspecified) | 2.21 | 2.35 | < 5%
17 | CCCCCN1C(=O)NC(c2ccccc2)(c2ccccc2)C1=O | 4.8 | – | –
18 | CCCCCCN1C(=O)NC(c2ccccc2)(c2ccccc2)C1=O | 5.37 | 4.32 | –
19 | CCCN1C(=O)NC(c2ccccc2)(c2ccccc2)C1=O | 3.84 | 2.93 | –
20 | O=C1NC(Cc2c[nH]c3ccccc23)C(=O)N1CCc1ccccc1 (stereo unspecified) | 2.31 | – | 64%
21 | O=C1NC(Cc2c[nH]c3ccccc23)C(=O)N1CCCc1ccccc1 (stereo unspecified) | 2.8 | – | 44.3%
22 | CC(C)N1C(=O)NC(c2ccccc2)(c2ccccc2)C1=O | 2.89 | – | < 5%
23 | O=C1NC(c2ccccc2)(c2ccccc2)C(=O)N1CCN1CCCCC1 | 3.83 | 4.11 | –
24 | O=C1NC(c2ccccc2)(c2ccccc2)C(=O)N1CCN1CCOCC1 | 2.16 | – | –
25 | CCCCCCN1C(=O)NC(Cc2c[nH]c3ccccc23)C1=O (stereo unspecified) | 3.21 | 3.17 | 28.8%
26 | O=C1NC(c2ccc(Br)cc2)(c2ccc(Br)cc2)C(=O)N1CCN1CCOCC1 | 3.86 | 4.5 | –
27 | CCCCCCCN1C(=O)NC(c2ccc(F)cc2)(c2ccc(F)cc2)C1=O | 6.42 | – | –
28 | CN(C)CCN1C(=O)NC(c2ccccc2)(c2ccccc2)C1=O | 2.83 | 3 | –
29 | CCCCCCCCN1C(=O)NC(c2ccccc2)(c2ccccc2)C1=O | 6.5 | – | –

Reference: ChEMBL document CHEMBL1135925, “Exploration of the pharmacophore of 3-alkyl-5-arylimidazolidinediones as new CB(1) cannabinoid receptor ligands and potential antagonists: synthesis, lipophilicity, affinity, and molecular modeling” (J Med Chem, 2002)
